Measurements: ChEMBL document CHEMBL5385902, “Synthesis of urea and thiourea derivatives of C20-epi-aminosalinomycin and their activity against Trypanosoma brucei” (Eur J Med Chem, 2023)
≈ marks a conversion by molar mass, not a printed value. Calls of active or inactive are those of the source. The calls are words filed in the database; no cut-off is given here.

Key:
[1] = Cytotoxicity against human HL-60 cells assessed as cell killing incubated for 24 hrs by microscopic analysis; type: toxicity, cell-based; settings: read-out: MIC
In short: (§1)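 Bloodstream-form T. brucei 427-221a seeded at 1 × 10^4 mL^-1 or HL-60 cells at 5 × 10^4 mL^-1 in Baltz medium with 16.7% heat-inactivated bovine serum, 0.9% DMSO, 10-fold dilutions 100 μM to 100 nM; 37 °C, 5% CO2. MIC, concentration killing all cells, determined microscopically. Possible values 100 μM down to […].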

[2] = Selectivity index, ratio of GI50 for cytotoxicity against human HL60 cells to GI50 for Trypanocidal activity against bloodstream form of Trypanosoma brucei 427-221a; type: toxicity, cell-based; settings: read-out: RatioGI50
In short: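 Ratio of HL-60 GI50 to T. brucei GI50. Both from the resazurin assay in Baltz medium with 16.7% heat-inactivated bovine serum and 0.9% DMSO, 10-fold dilutions 100 μM to 100 nM, 24 h then 48 h with resazurin. GI50 by linear interpolation, three independent experiments.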

[3] = Cytotoxicity against human HL-60 cells assessed as inhibition of cell growth incubated for 24 hrs and measured at 48 hrs following resazurin challenge by resazurin assay; type: toxicity, cell-based
In short: (§2)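 Bloodstream-form T. brucei 427-221a (1 × 10^4 mL^-1) or HL-60 cells (5 × 10^4 mL^-1) in Baltz medium with 16.7% heat-inactivated bovine serum, 0.9% DMSO, 10-fold dilutions 100 μM to 100 nM; 37 °C, 5% CO2, 24 h. Resazurin then added, 48 h more; absorbance 570 nm, reference 630 nm. GI50 by linear interpolation; mean and SD of three independent experiments.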

Trypanosoma brucei [4] = assay: Trypanocidal activity against bloodstream form of Trypanosoma brucei 427-221a assessed as parasite killing incubated for 24 hrs by microscopic analysis; type: functional; in short: as §1
Trypanosoma brucei [5] = assay: Trypanocidal activity against bloodstream form of Trypanosoma brucei 427-221a assessed as inhibition of parasite growth incubated for 24 hrs and measured at 48 hrs following resazurin challenge by resazurin assay; type: functional; settings: time 72 hrs; in short: as §2
[6] = Selectivity index, ratio of MIC for cytotoxicity against human HL60 cells to MIC for Trypanocidal activity against bloodstream form of Trypanosoma brucei 427-221a; type: toxicity, cell-based; settings: read-out: Selectivity Index
Trypanosoma brucei [7] = assay: Trypanocidal activity against bloodstream form of Trypanosoma brucei 427-221a assessed as increase in cell swelling activity at 100 uM measured every 10 min for 60 mins by light scattering method; type: functional, organism-based
In short: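 Light-scattering cell-volume assay. 1 × 10^7 bloodstream-form T. brucei 427-221a in 200 μL Baltz medium with 100 μM compound and 0.9% DMSO; controls with DMSO only. Absorbance at 490 nm read every 10 min for 60 min; falling absorbance indicates cell swelling. Rate constant k of the absorbance decrease derived. Means of three independent experiments.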

[8] = Lipophilicity, log P of the compound; type: physicochemical; settings: octanol/water

With `C=CCNC(=S)N[C@H]1C=C[C@]2(O[C@H]([C@@H](CC)C(=O)[C@@H](C)[C@@H](O)[C@H](C)[C@@H]3O[C@@H]([C@@H](CC)C(=O)O)CC[C@@H]3C)[C@@H](C)C[C@H]2C)O[C@@]12CC[C@@](C)([C@H]1CC[C@](O)(CC)[C@H](C)O1)O2` the MCC at 24 h [1] was 100 µM, the selectivity ratio [2] was 48.7 and the GI50 at 72 h [3] was 15.1 µM. For the same molecule, the MIC (Trypanosoma brucei [4]) was 1 µM (≈ 0.849 µg/mL), the GI50 (Trypanosoma brucei [5]) was 0.31 µM and the selectivity ratio [6] was 100.

`CC[C@@H](C(=O)[C@@H](C)[C@@H](O)[C@H](C)[C@@H]1O[C@@H]([C@@H](CC)C(=O)O)CC[C@@H]1C)[C@H]1O[C@]2(C=C[C@H](NC(=O)NCc3ccccc3)[C@]3(CC[C@@](C)([C@H]4CC[C@](O)(CC)[C@H](C)O4)O3)O2)[C@H](C)C[C@@H]1C` gave an MCC at 24 h [1] of 100 µM, a selectivity ratio [2] of 11.1 and a GI50 at 72 h [3] of 16.7 µM. It also gave an MIC (Trypanosoma brucei [4]) of 10 µM (≈ 8.83 µg/mL), a GI50 (Trypanosoma brucei [5]) of 1.5 µM and a selectivity ratio [6] of 10.

With `CC[C@@H](C(=O)[C@@H](C)[C@@H](O)[C@H](C)[C@@H]1O[C@@H]([C@@H](CC)C(=O)O)CC[C@@H]1C)[C@H]1O[C@]2(C=C[C@H](NC(=S)Nc3ccccc3)[C@]3(CC[C@@](C)([C@H]4CC[C@](O)(CC)[C@H](C)O4)O3)O2)[C@H](C)C[C@@H]1C` the MCC at 24 h [1] was 10 µM, the selectivity ratio [2] was 40.5 and the GI50 at 72 h [3] was 8.9 µM. For the same molecule, the MIC (Trypanosoma brucei [4]) was 1 µM (≈ 0.885 µg/mL), the Activity (Trypanosoma brucei [7]) was “Active” and the GI50 (Trypanosoma brucei [5]) was 0.22 µM. The selectivity ratio [6] was 10.

In the case of `CC[C@@H](C(=O)[C@@H](C)[C@@H](O)[C@H](C)[C@@H]1O[C@@H]([C@@H](CC)C(=O)O)CC[C@@H]1C)[C@H]1O[C@]2(C=C[C@H](NC(=O)NCCCCl)[C@]3(CC[C@@](C)([C@H]4CC[C@](O)(CC)[C@H](C)O4)O3)O2)[C@H](C)C[C@@H]1C`, the MCC at 24 h [1] is reported as 100 µM, the selectivity ratio [2] is reported as 7.9 and the GI50 at 72 h [3] is reported as 18.1 µM. For the same molecule, the MIC (Trypanosoma brucei [4]) was 10 µM (≈ 8.7 µg/mL), the GI50 (Trypanosoma brucei [5]) was 2.3 µM and the selectivity ratio [6] was 10.

`CCCCNC(=O)N[C@H]1C=C[C@]2(O[C@H]([C@@H](CC)C(=O)[C@@H](C)[C@@H](O)[C@H](C)[C@@H]3O[C@@H]([C@@H](CC)C(=O)O)CC[C@@H]3C)[C@@H](C)C[C@H]2C)O[C@@]12CC[C@@](C)([C@H]1CC[C@](O)(CC)[C@H](C)O1)O2` gave an MCC at 24 h [1] of 100 µM, a selectivity ratio [2] of 55 and a GI50 at 72 h [3] of 19.8 µM. The MIC (Trypanosoma brucei [4]) was 1 µM (≈ 0.849 µg/mL), the Activity (Trypanosoma brucei [7]) was “Active” and the GI50 (Trypanosoma brucei [5]) was 0.36 µM. For the same molecule, the selectivity ratio [6] was 100.

Work on `CC[C@@H](C(=O)[C@@H](C)[C@@H](O)[C@H](C)[C@@H]1O[C@@H]([C@@H](CC)C(=O)O)CC[C@@H]1C)[C@H]1O[C@]2(C=C[C@H](NC(=O)Nc3cccc4ccccc34)[C@]3(CC[C@@](C)([C@H]4CC[C@](O)(CC)[C@H](C)O4)O3)O2)[C@H](C)C[C@@H]1C` yielded an MCC at 24 h [1] of 100 µM, a selectivity ratio [2] of 7.1 and a GI50 at 72 h [3] of 13.5 µM. It also gave an MIC (Trypanosoma brucei [4]) of 10 µM (≈ 9.19 µg/mL), a GI50 (Trypanosoma brucei [5]) of 1.9 µM and a selectivity ratio [6] of 10.

In the case of `C=CCNC(=O)N[C@H]1C=C[C@]2(O[C@H]([C@@H](CC)C(=O)[C@@H](C)[C@@H](O)[C@H](C)[C@@H]3O[C@@H]([C@@H](CC)C(=O)O)CC[C@@H]3C)[C@@H](C)C[C@H]2C)O[C@@]12CC[C@@](C)([C@H]1CC[C@](O)(CC)[C@H](C)O1)O2`, the MCC at 24 h [1] is reported as 100 µM, the selectivity ratio [2] is reported as 12 and the GI50 at 72 h [3] is reported as 38.3 µM. For the same molecule, the MIC (Trypanosoma brucei [4]) was 10 µM (≈ 8.33 µg/mL), the GI50 (Trypanosoma brucei [5]) was 3.2 µM and the selectivity ratio [6] was 10.

For `CC[n+]1c(-c2ccccc2)c2cc(N)ccc2c2ccc(N)cc21` [HOMIDIUM BROMIDE], the MCC at 24 h [1] was 10 µM, the selectivity ratio [2] was 73.6 and the GI50 at 72 h [3] was 6.4 µM. The MIC (Trypanosoma brucei [4]) was 10 µM, the GI50 (Trypanosoma brucei [5]) was 0.087 µM and the selectivity ratio [6] was 1.

Molecule `CC[C@@H](C(=O)[C@@H](C)[C@@H](O)[C@H](C)[C@@H]1O[C@@H]([C@@H](CC)C(=O)O)CC[C@@H]1C)[C@H]1O[C@]2(C=C[C@@H](O)[C@]3(CC[C@@](C)([C@H]4CC[C@](O)(CC)[C@H](C)O4)O3)O2)[C@H](C)C[C@@H]1C` [SALINOMYCIN] has an MCC at 24 h [1] of 100 µM, a selectivity ratio [2] of 74.1 and a GI50 at 72 h [3] of 20 µM. For the same molecule, the MIC (Trypanosoma brucei [4]) was 1 µM (≈ 0.751 µg/mL), the Activity (Trypanosoma brucei [7]) was “Active” and the logP [8] was over 6.2. It also gave a GI50 (Trypanosoma brucei [5]) of 0.27 µM and a selectivity ratio [6] of 100.
